Laboratory results taken from article PMC7296533 (ACS Infectious Diseases, 2020).

Assays:
VIM-2 = VIM-2 (Escherichia coli, UniProt Q5U7L7); test: MBL enzyme inhibition assay, fluorescent cephalosporin substrate FC5; type: biochemical
Method in brief: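 VIM-2 was expressed from a donated plasmid construct and purified. Test compound was serially diluted in 50 mM HEPES pH 7.2 containing 0.01% Triton X-100 and 1 μM ZnSO4, then preincubated for 15 min at 25 °C with 100 pM enzyme. Fluorescent cephalosporin FC536 (0.5 μM) was added and fluorescence (λex 380, λem 460 nm) followed over 30–40 scans. IC50 was fitted from initial rates against concentration.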

NDM-1 = NDM-1 (Klebsiella pneumoniae, UniProt C7C422); test: MBL enzyme inhibition assay, fluorescent cephalosporin substrate FC5; type: biochemical
IMP-28 = test: MBL enzyme inhibition assay, fluorescent cephalosporin substrate FC5; type: biochemical; conditions: read-out: IC50 against IMP-28; 60 pM IMP-28, 1 μM ZnSO4; mean ± SD
Method in brief: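 Recombinant C-terminal His-tagged IMP-28 (pET28b construct). Serial dilutions of test compound were made in 50 mM HEPES pH 7.2 with 0.01% Triton X-100 and 1 μM ZnSO4. Enzyme (60 pM) was preincubated with compound for 15 min at 25 °C. FC536 (16 μM) was added and fluorescence (ex 380/em 460 nm) read immediately over 30–40 cycles. IC50 was curve-fitted from initial velocities versus inhibitor concentration.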

[1] = test system: panel of carbapenem-resistant clinical isolates of Gram-negative bacteria; test: Single concentration synergy assay, summary over the panel; type: cell-based; conditions: for Reduction of MIC of Meropenem, in most cases: inhibitor at 32 μg/mL, strains expressing IMP-type enzymes
Method in brief: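 CLSI broth microdilution. Isolates grown overnight on blood agar at 37 °C, then in TSB at 37 °C with shaking to OD600 0.5, and diluted in Mueller-Hinton broth. Meropenem serially diluted in MHB with test compound at a fixed 32 μg/mL final. Incubated 37 °C with shaking for 16–20 h. MIC is the lowest concentration with no visible growth, as the median of triplicates.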

[2] = test system: E. coli RC0089 (clinical NDM-1 positive isolate); test: OD600 checkerboard assay with Meropenem; type: cell-based; conditions: E. coli expressing NDM-1

NDM-1, sequence (C7C422 29-270, looked up, species assumed): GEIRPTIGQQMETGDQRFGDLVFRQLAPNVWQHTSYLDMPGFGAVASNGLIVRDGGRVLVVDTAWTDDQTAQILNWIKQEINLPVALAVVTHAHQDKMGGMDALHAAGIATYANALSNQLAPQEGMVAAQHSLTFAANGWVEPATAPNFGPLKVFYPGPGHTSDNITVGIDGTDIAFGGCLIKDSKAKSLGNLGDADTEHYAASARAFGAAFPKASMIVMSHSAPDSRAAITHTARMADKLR

Structure (SMILES) | IC50 (VIM-2) [nM] | IC50 (NDM-1) [µM] | Effect of zinc sulfate concentration on IC50 against NDM-1 (NDM-1; zinc sulfate 0.1 to 20 μM) | IC50 (IMP-28) [µM] | Reduction of MIC of Meropenem, in most cases [1] [fold] | Synergy with Meropenem against strains expressing serine-carbapenemases ([1]; KPC-2 and OXA-48) | Antibacterial activity of the inhibitor alone ([1]; highest tested concentration 256 μg/mL) | Relationship with Meropenem in checkerboard (in words) [2]
O=C(O)c1cccc(C(=O)O)n1 [DPA, 2,6-Dipicolinic acid, reference compound] | 2900 ± 500 | 3.8 ± 0.04 | zinc-dependent effect | 17 ± 1 | ≤ 4 |  |  | 
O=C(O)CN(CC(=O)O)CC(=O)O [compound 3, Nitrilotriacetic acid] | ~2400 |  |  | 112 ± 3 | ≤ 4 | complete lack of synergy | no antibacterial activity | strong synergistic relationship
